Key:
[1] = Cytotoxicity against monkey COS7 cells at 0.1 to 10 uM after 24 hrs by MTT assay; details: chlorocebus aethiops, cos-7, 24 h
[2] = target: Glutamate receptor ionotropic kainate 1 (Homo sapiens) (UniProt P39086); test: Antagonist activity at human recombinant GluR5 expressed in HEK cells coexpressing aequorine assessed as inhibition of glutamate-induced Ca2+ influx at 10 uM by luminescence reporter assay relative to control; details: HEK293
[3] = system: N2a; test: Cytotoxicity against mouse N2A cells at 0.1 to 10 uM after 24 hrs by MTT assay; type: cell-based
Procedure, shortened: (§1)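 Cell viability was measured by MTT in N2A neuroblastoma and COS7 monkey kidney cells after 24 h compound incubation. Formazan was released with lysis buffer and absorbance was read at 590 nm.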

[4] = system: N2a; test: Cytotoxicity against mouse N2A cells at 100 uM after 24 hrs by MTT assay; type: cell-based
Procedure, shortened: as §1

[5] = Cytotoxicity against monkey COS7 cells at 100 uM after 24 hrs by MTT assay; details: chlorocebus aethiops, cos-7, 24 h
[6] = target: Glutamate receptor ionotropic kainate 2 (Homo sapiens) (UniProt Q13002); test: Antagonist activity at human recombinant GluR6 expressed in HEK cells coexpressing aequorine assessed as inhibition of glutamate-induced Ca2+ influx at 10 uM by luminescence reporter assay relative to control; details: HEK293
[7] = target: Glutamate receptor ionotropic kainate 1 (Homo sapiens) (UniProt P39086); test: Antagonist activity at human recombinant GluR5 expressed in HEK cells coexpressing aequorine assessed as inhibition of glutamate-induced Ca2+ influx at 100 uM by luminescence reporter assay relative to control; details: HEK293
[8] = target: Glutamate receptor ionotropic kainate 2 (Homo sapiens) (UniProt Q13002); test: Antagonist activity at human recombinant GluR6 expressed in HEK cells coexpressing aequorine assessed as inhibition of glutamate-induced Ca2+ influx at 100 uM by luminescence reporter assay relative to control; details: HEK293

Glutamate receptor ionotropic kainate 1 (Homo sapiens), sequence (P39086 whole entry, looked up): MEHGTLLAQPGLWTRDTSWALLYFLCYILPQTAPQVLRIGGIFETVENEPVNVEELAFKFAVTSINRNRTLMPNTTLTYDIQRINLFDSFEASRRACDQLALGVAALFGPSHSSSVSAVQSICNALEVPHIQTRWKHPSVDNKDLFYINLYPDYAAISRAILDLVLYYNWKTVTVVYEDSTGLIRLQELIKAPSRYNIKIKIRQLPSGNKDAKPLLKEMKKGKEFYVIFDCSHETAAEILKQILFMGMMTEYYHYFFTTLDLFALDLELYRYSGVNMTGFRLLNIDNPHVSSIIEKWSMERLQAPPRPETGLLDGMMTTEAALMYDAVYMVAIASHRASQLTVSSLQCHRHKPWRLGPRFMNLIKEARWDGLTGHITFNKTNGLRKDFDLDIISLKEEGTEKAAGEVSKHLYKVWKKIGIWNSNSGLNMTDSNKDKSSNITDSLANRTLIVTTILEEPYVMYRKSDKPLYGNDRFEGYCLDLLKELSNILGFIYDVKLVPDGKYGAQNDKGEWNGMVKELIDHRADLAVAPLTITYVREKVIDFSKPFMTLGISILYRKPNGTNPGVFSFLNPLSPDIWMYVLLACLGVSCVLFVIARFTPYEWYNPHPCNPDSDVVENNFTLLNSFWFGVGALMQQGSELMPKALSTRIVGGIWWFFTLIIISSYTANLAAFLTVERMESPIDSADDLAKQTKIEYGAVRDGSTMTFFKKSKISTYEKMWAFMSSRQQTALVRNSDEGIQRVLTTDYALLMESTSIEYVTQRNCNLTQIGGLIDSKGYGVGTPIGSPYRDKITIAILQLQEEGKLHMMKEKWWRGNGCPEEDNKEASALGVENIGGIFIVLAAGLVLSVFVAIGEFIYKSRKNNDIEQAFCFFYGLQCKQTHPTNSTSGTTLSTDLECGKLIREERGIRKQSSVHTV
Glutamate receptor ionotropic kainate 2 (Homo sapiens), sequence (Q13002 whole entry, looked up): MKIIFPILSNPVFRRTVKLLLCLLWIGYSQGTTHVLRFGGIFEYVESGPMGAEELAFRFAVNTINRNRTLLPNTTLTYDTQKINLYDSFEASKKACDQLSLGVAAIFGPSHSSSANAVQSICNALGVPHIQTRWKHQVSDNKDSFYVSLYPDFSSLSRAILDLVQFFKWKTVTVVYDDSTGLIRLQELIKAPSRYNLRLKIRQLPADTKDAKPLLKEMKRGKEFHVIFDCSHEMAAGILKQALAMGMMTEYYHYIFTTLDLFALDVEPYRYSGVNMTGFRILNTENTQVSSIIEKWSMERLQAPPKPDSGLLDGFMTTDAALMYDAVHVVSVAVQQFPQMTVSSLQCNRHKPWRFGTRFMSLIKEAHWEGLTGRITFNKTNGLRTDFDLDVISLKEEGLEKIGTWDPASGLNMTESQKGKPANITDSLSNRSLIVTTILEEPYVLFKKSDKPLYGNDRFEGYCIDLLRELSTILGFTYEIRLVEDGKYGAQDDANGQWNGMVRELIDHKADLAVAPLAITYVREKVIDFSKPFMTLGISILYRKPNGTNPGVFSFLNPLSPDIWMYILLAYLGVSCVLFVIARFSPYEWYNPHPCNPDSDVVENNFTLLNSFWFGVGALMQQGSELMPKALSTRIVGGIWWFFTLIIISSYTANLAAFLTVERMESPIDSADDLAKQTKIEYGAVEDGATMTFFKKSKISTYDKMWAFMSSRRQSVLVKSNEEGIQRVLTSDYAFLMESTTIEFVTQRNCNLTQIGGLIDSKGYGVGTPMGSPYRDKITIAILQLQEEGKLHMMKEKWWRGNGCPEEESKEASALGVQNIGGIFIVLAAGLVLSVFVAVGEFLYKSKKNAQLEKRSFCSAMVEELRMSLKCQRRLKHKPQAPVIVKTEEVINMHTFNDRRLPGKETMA

Structure (SMILES) | inhibition [2] | inhibition [6] | also measured
Oc1nc(S)nc2sc3c(c12)CCCC3 | 17% | 0% | –
CCNC(=O)Nc1sc2c(c1C(N)=O)CCCC2 | 0.1% | 12% | –
CCSc1nc2sc(-c3ccccc3)c(C)c2c(=O)[nH]1 | 1% | 0% | –
NC(=O)c1c(N)sc2c1CCCC2 | 4% | 13% | –
Cc1c(-c2ccccc2)sc(N)c1C(=O)c1ccccc1 | 17% | – | –
COC(=O)c1c(N)sc(-c2ccccc2)c1C | – | – | Activity [1]: Non-toxic; Activity [3]: Non-toxic; Activity [5]: Non-toxic
CCOC(=O)Nc1sc2c(c1C(N)=O)CCCC2 | 14% | 17% | –
CCOC(=O)c1c(N)sc(-c2ccc(F)cc2)c1C | 0% | – | –
CCOC(=O)c1c(N)sc(-c2ccccc2Cl)c1C | 10% | – | –
Cc1c(-c2ccccc2)sc2[nH]c(=S)[nH]c(=O)c12 | 10% | -2% | –
CCOC(=O)c1cc(-c2ccccc2)sc1N | – | -1% | inhibition [7]: 25%
CCOC(=O)c1c(N)sc2c1CCCC2 | 7% | 11% | –
CCOC(=O)c1c(N)sc(-c2ccc(OC)cc2)c1C | 1% | – | –
CCOC(=O)c1c(N=NN2CCOCC2)sc(-c2ccccc2)c1C | 4% | – | –
CCn1c(=O)[nH]c2sc(-c3ccccc3)c(C)c2c1=O | 11.8% | 9.5% | –
Cc1c(-c2ccccc2)sc(N)c1C(=O)OC(C)(C)C | 4% | – | –
CCn1c(=O)[nH]c2sc3c(c2c1=O)CCCC3 | 6% | 7.1% | –
CCSc1nc2sc3c(c2c(=O)[nH]1)CCCC3 | 8% | 4% | –
Cc1c(-c2ccccc2)sc(N)c1C(N)=O | – | – | inhibition [8]: 3%; inhibition [7]: 2%
CCOC(=O)c1c(N)sc(-c2ccccc2)c1-c1ccccc1 | 13% | – | Activity [1]: Non-toxic; Activity [3]: Non-toxic; Activity [4]: Toxic
Cc1c(-c2ccccc2)sc(N)c1C#N | 17% | – | –

Second part, led by results:

inhibition [2] | inhibition [6] | Structure (SMILES) | also measured
0% | – | CCOC(=O)c1c(N=C=S)sc(-c2ccccc2)c1C | Activity [1]: Non-toxic; Activity [3]: Non-toxic; Activity [4]: Toxic; Activity [5]: Toxic
7% | – | CCOC(=O)c1c(N=NC#N)sc(-c2ccccc2)c1C | –
-1% | 2% | CCOC(=O)c1c(-n2cccc2)sc(-c2ccccc2)c1C | –
12% | – | CCOC(=O)c1c(N)sc(-c2ccccc2)c1C | Activity [1]: Non-toxic; Activity [3]: Non-toxic; Activity [4]: Toxic; Activity [5]: Toxic
7% | -6.5% | CCNC(=S)Nc1sc(-c2ccccc2)c(C)c1C(=O)OCC | –
25% | 4% | CCOC(=O)c1c(NC(=O)CNCc2ccccc2)sc(-c2ccccc2)c1C | –
1% | 18% | CCOC(=O)Nc1cc(C)c(-c2ccccc2)s1 | –
4% | 10% | CCOC(=O)C(=O)Nc1sc(-c2ccccc2)c(C)c1C(=O)OCC | –
9% | 4% | CCNC(=O)c1c(N)sc(-c2ccccc2)c1C | –
14% | 9% | CCOC(=O)c1c(NC(=O)CN2CCOCC2)sc(-c2ccccc2)c1C | –
3% | 4% | CCOC(=O)c1c(NC(C)=O)sc(-c2ccccc2)c1C | –
0% | – | CCOC(=O)c1c(Cl)sc(-c2ccccc2)c1C | –
-3% | 5% | CCOC(=O)c1c(NC(=O)c2ccccc2)sc(-c2ccccc2)c1C | –
19% | 12% | CCOC(=O)Nc1sc(-c2ccccc2)c(C)c1C(N)=O | –
18% | 20% | CCOC(=O)c1c(NC(=O)C(F)(F)F)sc(-c2ccccc2)c1C | –
– | 44% | Cc1c(-c2ccccc2)sc(N)c1C(=O)O | inhibition [7]: 20%
4.5% | 19% | CCOC(=O)c1c(NC)sc(-c2ccccc2)c1C | –
12% | 7% | CCOC(=O)Nc1sc(-c2ccccc2)c(C)c1C(=O)O | –
0.5% | 9% | CCNC(=O)Nc1sc(-c2ccccc2)c(C)c1C(=O)OCC | –
10% | – | CCOC(=O)c1c(N=NN(C)C)sc(-c2ccccc2)c1C | –
5% | – | CCCOC(=O)c1c(N)sc(-c2ccccc2)c1C | Activity [1]: Non-toxic; Activity [3]: Non-toxic; Activity [4]: Toxic; Activity [5]: Toxic
5.8% | 17% | CCNC(=O)Nc1sc(-c2ccccc2)c(C)c1C(N)=O | –

Reference: ChEMBL document CHEMBL1154608, “Substituted 2-aminothiopen-derivatives: a potential new class of GluR6-antagonists” (Eur J Med Chem, 2010)
